pIC50: −log10 of the molar value.
How the values were obtained:
HeLa [1] = test: In vitro anticellular activity expressed as inhibitory concentration for the growth of HeLa S3 cells for a period of 72 hour; type: functional, cell-based; settings: Homo sapiens
Summary of the method: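 HeLa S3 cells, 2 × 10^4 per well, precultured 24 h at 37 °C in 5% CO2, then exposed continuously to compound for 72 h. Cells detached with PBS(–) containing 0.05% trypsin and 0.02% EDTA and counted electronically. IC50 is the concentration giving 50% inhibition of cell growth.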

HeLa [2] = test: In vitro anticellular activity expressed as inhibitory concentration for the growth of human uterine cervix carcinoma HeLa S3 cells for a period of 1 hour; type: functional, cell-based
Summary of the method: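 HeLa S3 cells seeded at 2 × 10^4/well and precultured 24 h at 37 °C, 5% CO2. Pulse exposure: compound for 1 h, washed with Ca/Mg-free PBS, then grown 71 h in fresh medium. Cells detached with 0.05% trypsin/0.02% EDTA in PBS and counted electronically. IC50 is the concentration giving 50% growth inhibition.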

Mus musculus [3] = test: Treated/Control value was measured in mice(implanted subcutaneously with sarcoma 180 cells) at the dose of 4 mg/kg; type: functional
Summary of the method: (§1)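 Adult male ddY mice, five per group, implanted sc at the axillary region with passaged sarcoma 180 cells. Drug given iv starting 1 day after inoculation. Tumor length and width measured; volume = length × width²/2. T/C is mean tumor volume of treated over control. Effective if T/C ≤42% with Mann–Whitney U p < 0.05.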

Mus musculus [4] = test: Treated/Control value was measured in mice(implanted subcutaneously with sarcoma 180 cells) at the dose of 8 mg/kg; type: functional; summary of the method: as §1
Mus musculus [5] = test: Treated/Control value was measured in mice(implanted subcutaneously with sarcoma 180 cells) at the dose of 0.13 mg/kg; type: functional; summary of the method: as §1
Mus musculus [6] = test: Treated/Control value was measured in mice(implanted subcutaneously with sarcoma 180 cells) at the dose of 2 mg/kg; type: functional; summary of the method: as §1

| Structure (SMILES) | pIC50 (HeLa [1]) | pIC50 (HeLa [2]) | T/C (Mus musculus [3]) | T/C (Mus musculus [4]) | T/C (Mus musculus [5]) | T/C (Mus musculus [6]) |
| --- | --- | --- | --- | --- | --- | --- |
| COC(=O)c1c(C)[nH]c2c1[C@@]13C[C@@H]1CN(C(=O)/C=C/c1ccc(OC)cc1)C3=CC2=O | 9.03 | 8.15 |  |  |  |  |
| CCCOc1ccc(/C=C/C(=O)N2C[C@H]3C[C@@]34C2=CC(=O)c2[nH]c(C)c(C(=O)OC)c24)cc1 | 8.08 | 7.29 |  |  |  |  |
| COC(=O)c1c(C)[nH]c2c1[C@@]13C[C@@H]1CN(C(=O)/C=C/c1ccc(OC)c(N)c1)C3=CC2=O | 9.28 | 8.68 |  |  |  |  |
| COC(=O)c1c(C)[nH]c2c1[C@@]13C[C@@H]1CN(C(=O)/C=C/c1ccc(N(C)C)cc1)C3=CC2=O | 8.80 | 7.92 |  |  |  |  |
| CCCCCOc1ccc(/C=C/C(=O)N2C[C@H]3C[C@@]34C2=CC(=O)c2[nH]c(C)c(C(=O)OC)c24)cc1 | 7.30 | < 7.00 |  |  |  |  |
| COC(=O)c1c(C)[nH]c2c1[C@@]13C[C@@H]1CN(C(=O)/C=C/c1ccc(C)cc1)C3=CC2=O | 8.64 | 7.48 |  |  |  |  |
| COC(=O)c1c(C)[nH]c2c1C1C(=CC2OC(=O)N(C)C)N(C(=O)/C=C/c2ccc(OC)c(OCC(=O)O)c2)C[C@H]1CBr (some centres undefined) | < 6.00 | 5.00 | 0.72 |  |  |  |
| COC(=O)c1c(C)[nH]c2c1[C@@]13C[C@@H]1CN(C(=O)/C=C/c1ccc(OC)c(OCCCN(C)C)c1)C3=CC2=O | 8.80 | 8.52 |  |  |  |  |
| CCN(CC)c1cc(/C=C/C(=O)N2C[C@H]3C[C@@]34C2=CC(=O)c2[nH]c(C)c(C(=O)OC)c24)ccc1OC | 8.64 | 8.02 |  |  |  |  |
| CCc1ccc(/C=C/C(=O)N2C[C@H]3C[C@@]34C2=CC(=O)c2[nH]c(C)c(C(=O)OC)c24)cc1 | 8.42 | 7.29 |  |  |  |  |
| COC(=O)c1c(C)[nH]c2c1[C@@]13C[C@@H]1CN(C(=O)/C=C/c1ccc(OC)c(OCCCN)c1)C3=CC2=O | 8.85 | 8.23 |  |  |  |  |
| COC(=O)c1c(C)[nH]c2c1[C@@]13C[C@@H]1CN(C(=O)/C=C/c1ccc(OCc4ccc(OC)cc4)cc1)C3=CC2=O | 9.09 | 7.89 |  |  |  |  |
| C=CCOc1ccc(/C=C/C(=O)N2C[C@H]3C[C@@]34C2=CC(=O)c2[nH]c(C)c(C(=O)OC)c24)cc1 | 8.12 | 7.41 |  |  |  |  |
| COC(=O)c1c(C)[nH]c2c1[C@@]13C[C@@H]1CN(C(=O)/C=C/c1ccc(NC(=O)OC(C)(C)C)cc1)C3=CC2=O | 9.25 | 8.40 |  |  |  |  |
| COC(=O)c1c(C)[nH]c2c1[C@@]13C[C@@H]1CN(C(=O)/C=C/c1ccc(OC)c(OCCCN=[N+]=[N-])c1)C3=CC2=O | 9.13 | 8.70 |  |  |  |  |
| COC(=O)c1c(C)[nH]c2c1[C@@]13C[C@@H]1CN(C(=O)c1cc4cc(OC)c(OC)c(OC)c4[nH]1)C3=CC2=O | 9.80 | 9.30 |  |  |  |  |
| COC(=O)c1c(C)[nH]c2c1[C@@]13C[C@@H]1CN(C(=O)/C=C/c1ccc(N)cc1)C3=CC2=O | 8.59 | 7.49 |  |  |  |  |
| COC(=O)c1c(C)[nH]c2c1[C@@]13C[C@@H]1CN(C(=O)/C=C/c1ccc(O)cc1)C3=CC2=O | 8.46 | 7.72 |  |  |  |  |
| COC(=O)c1c(C)[nH]c2c1[C@@]13C[C@@H]1CN(C(=O)/C=C/c1ccc(OC)c(OCC(=O)OC(C)(C)C)c1)C3=CC2=O | 8.64 | 8.13 |  |  |  |  |
| COC(=O)COc1cc(/C=C/C(=O)N2C[C@H]3C[C@@]34C2=CC(=O)c2[nH]c(C)c(C(=O)OC)c24)ccc1OC | 9.07 | 8.89 |  |  |  |  |
| COC(=O)c1c(C)[nH]c2c1[C@@]13C[C@@H]1CN(C(=O)/C=C/c1ccc(OC)c(N(C)C)c1)C3=CC2=O | 9.04 | 8.60 |  |  |  |  |
| CCN(CC)c1cc(/C=C/C(=O)N2C[C@@H](CBr)C3C2=CC(OC(=O)N2CCN(C)CC2)c2[nH]c(C)c(C(=O)OC)c23)ccc1OC.Cl (some centres undefined) | 6.55 | 5.68 |  | 0.2 |  |  |
| COC(=O)c1c(C)[nH]c2c1C1C(=CC2OC(=O)N2CCN(CC(=O)NC(C)C)CC2)N(C(=O)/C=C/c2ccc(OC)cc2)C[C@H]1CBr.Cl (some centres undefined) | 7.21 | 5.92 |  | 0.12 |  |  |
| COC(=O)c1c(C)[nH]c2c1C1C(=CC2OC(=O)N2CCN(C)CC2)N(C(=O)/C=C/c2ccc(OC)c(N)c2)C[C@H]1CBr.Cl (some centres undefined) | 7.52 | 6.54 |  | 0.39 |  |  |
| COC(=O)c1c(C)[nH]c2c1C1C(=CC2OC(=O)N2CCN(C)CC2)N(C(=O)/C=C/c2ccc(OC)c(OCCCN)c2)C[C@H]1CBr.Cl (some centres undefined) | 7.52 | 6.54 |  |  | 0.77 |  |
| COC(=O)c1c(C)[nH]c2c1C1C(=CC2OC(=O)N2CCC(N3CCCCC3)CC2)N(C(=O)/C=C/c2ccc(OC)cc2)C[C@H]1CBr.Cl (some centres undefined) | 6.65 | 6.00 | 0.17 |  |  |  |
| COC(=O)c1c(C)[nH]c2c1C1C(=CC2OC(=O)N2CCN(C)CC2)N(C(=O)/C=C/c2ccc(OC)c(N(C)C)c2)C[C@H]1CBr.Cl (some centres undefined) | 7.28 | 6.37 |  |  |  | 0.13 |
| COC(=O)c1c(C)[nH]c2c1C1C(=CC2OC(=O)N2CCN(C)CC2)N(C(=O)/C=C/c2ccc(OC)cc2)C[C@H]1CBr.Cl (some centres undefined) | 7.43 | 5.74 | 0.2 |  |  |  |
